Reference: article PMC4076525 (The Journal of General Physiology, 2014)

B1: A383C (protein, UniProt P05825 23-746, looked up, variant A383C)
Ferrienterobactin receptor: QEPTDTPVSHDDTIVVTAAEQNLQAPGVSTITADEIRKNPVARDVSKIIRTMPGVNLTGNSTSGQRGNNRQIDIRGMGPENTLILIDGKPVSSRNSVRQGWRGERDTRGDTSWVPPEMIERIEVLRGPAAARYGNGAAGGVVNIITKKGSGEWHGSWDAYFNAPEHKEEGATKRTNFSLTGPLGDEFSFRLYGNLDKTQADAWDINQGHQSARAGTYATTLPAGREGVINKDINGVVRWDFAPLQSLELEAGYSRQGNLYAGDTQNTNSDSYTRSKYGDETNRLYRQNYALTWNGGWDNGVTTSNWVQYEHTRNSRIPEGLAGGTEGKFNEKATQDFVDIDLDDVMLHSEVNLPIDFLVNQTLTLGTEWNQQRMKDLSSNTQCLTGTNTGGAIDGVSTTDRSPYSKAEIFSLFAENNMELTDSTIVTPGLRFDHHSIVGNNWSPALNISQGLGDDFTLKMGIARAYKAPSLYQTNPNYILYSKGQGCYASAGGCYLQGNDDLKAETSINKEIGLEFKRDGWLAGVTWFRNDYRNKIEAGYVAVGQNAVGTDLYQWDNVPKAVVEGLEGSLNVPVSETVMWTNNITYMLKSENKTTGDRLSIIPEYTLNSTLSWQAREDLSMQTTFTWYGKQQPKKYNYKGQPAVGPETKEISPYSIVGLSATWDVTKNVSLTGGVDNLFDKRLWRAGNAQTTGDLAGANYIAGAGAYTYNEPGRTWYMSVNTHF
B2: S490C (protein, UniProt P05825 23-746, looked up, variant S490C)
Ferrienterobactin receptor: QEPTDTPVSHDDTIVVTAAEQNLQAPGVSTITADEIRKNPVARDVSKIIRTMPGVNLTGNSTSGQRGNNRQIDIRGMGPENTLILIDGKPVSSRNSVRQGWRGERDTRGDTSWVPPEMIERIEVLRGPAAARYGNGAAGGVVNIITKKGSGEWHGSWDAYFNAPEHKEEGATKRTNFSLTGPLGDEFSFRLYGNLDKTQADAWDINQGHQSARAGTYATTLPAGREGVINKDINGVVRWDFAPLQSLELEAGYSRQGNLYAGDTQNTNSDSYTRSKYGDETNRLYRQNYALTWNGGWDNGVTTSNWVQYEHTRNSRIPEGLAGGTEGKFNEKATQDFVDIDLDDVMLHSEVNLPIDFLVNQTLTLGTEWNQQRMKDLSSNTQALTGTNTGGAIDGVSTTDRSPYSKAEIFSLFAENNMELTDSTIVTPGLRFDHHSIVGNNWSPALNISQGLGDDFTLKMGIARAYKAPSLYQTNPNYILYSKGQGCYACAGGCYLQGNDDLKAETSINKEIGLEFKRDGWLAGVTWFRNDYRNKIEAGYVAVGQNAVGTDLYQWDNVPKAVVEGLEGSLNVPVSETVMWTNNITYMLKSENKTTGDRLSIIPEYTLNSTLSWQAREDLSMQTTFTWYGKQQPKKYNYKGQPAVGPETKEISPYSIVGLSATWDVTKNVSLTGGVDNLFDKRLWRAGNAQTTGDLAGANYIAGAGAYTYNEPGRTWYMSVNTHF
B3: T550C (protein, UniProt P05825 23-746, looked up, variant T550C)
Ferrienterobactin receptor: QEPTDTPVSHDDTIVVTAAEQNLQAPGVSTITADEIRKNPVARDVSKIIRTMPGVNLTGNSTSGQRGNNRQIDIRGMGPENTLILIDGKPVSSRNSVRQGWRGERDTRGDTSWVPPEMIERIEVLRGPAAARYGNGAAGGVVNIITKKGSGEWHGSWDAYFNAPEHKEEGATKRTNFSLTGPLGDEFSFRLYGNLDKTQADAWDINQGHQSARAGTYATTLPAGREGVINKDINGVVRWDFAPLQSLELEAGYSRQGNLYAGDTQNTNSDSYTRSKYGDETNRLYRQNYALTWNGGWDNGVTTSNWVQYEHTRNSRIPEGLAGGTEGKFNEKATQDFVDIDLDDVMLHSEVNLPIDFLVNQTLTLGTEWNQQRMKDLSSNTQALTGTNTGGAIDGVSTTDRSPYSKAEIFSLFAENNMELTDSTIVTPGLRFDHHSIVGNNWSPALNISQGLGDDFTLKMGIARAYKAPSLYQTNPNYILYSKGQGCYASAGGCYLQGNDDLKAETSINKEIGLEFKRDGWLAGVTWFRNDYRNKIEAGYVAVGQNAVGCDLYQWDNVPKAVVEGLEGSLNVPVSETVMWTNNITYMLKSENKTTGDRLSIIPEYTLNSTLSWQAREDLSMQTTFTWYGKQQPKKYNYKGQPAVGPETKEISPYSIVGLSATWDVTKNVSLTGGVDNLFDKRLWRAGNAQTTGDLAGANYIAGAGAYTYNEPGRTWYMSVNTHF
B4: A322C-FM: FepA A322C labeled with fluorescein-5-maleimide (FM) (conjugate, UniProt P05825 23-746, looked up, variant A322C)
Ferrienterobactin receptor: QEPTDTPVSHDDTIVVTAAEQNLQAPGVSTITADEIRKNPVARDVSKIIRTMPGVNLTGNSTSGQRGNNRQIDIRGMGPENTLILIDGKPVSSRNSVRQGWRGERDTRGDTSWVPPEMIERIEVLRGPAAARYGNGAAGGVVNIITKKGSGEWHGSWDAYFNAPEHKEEGATKRTNFSLTGPLGDEFSFRLYGNLDKTQADAWDINQGHQSARAGTYATTLPAGREGVINKDINGVVRWDFAPLQSLELEAGYSRQGNLYAGDTQNTNSDSYTRSKYGDETNRLYRQNYALTWNGGWDNGVTTSNWVQYEHTRNSRIPEGLCGGTEGKFNEKATQDFVDIDLDDVMLHSEVNLPIDFLVNQTLTLGTEWNQQRMKDLSSNTQALTGTNTGGAIDGVSTTDRSPYSKAEIFSLFAENNMELTDSTIVTPGLRFDHHSIVGNNWSPALNISQGLGDDFTLKMGIARAYKAPSLYQTNPNYILYSKGQGCYASAGGCYLQGNDDLKAETSINKEIGLEFKRDGWLAGVTWFRNDYRNKIEAGYVAVGQNAVGTDLYQWDNVPKAVVEGLEGSLNVPVSETVMWTNNITYMLKSENKTTGDRLSIIPEYTLNSTLSWQAREDLSMQTTFTWYGKQQPKKYNYKGQPAVGPETKEISPYSIVGLSATWDVTKNVSLTGGVDNLFDKRLWRAGNAQTTGDLAGANYIAGAGAYTYNEPGRTWYMSVNTHF
modifications: fluorescein-5-maleimide label
B5: S490C-FM: FepA S490C labeled with fluorescein-5-maleimide (FM) (conjugate, UniProt P05825 23-746, looked up, variant S490C)
Ferrienterobactin receptor: QEPTDTPVSHDDTIVVTAAEQNLQAPGVSTITADEIRKNPVARDVSKIIRTMPGVNLTGNSTSGQRGNNRQIDIRGMGPENTLILIDGKPVSSRNSVRQGWRGERDTRGDTSWVPPEMIERIEVLRGPAAARYGNGAAGGVVNIITKKGSGEWHGSWDAYFNAPEHKEEGATKRTNFSLTGPLGDEFSFRLYGNLDKTQADAWDINQGHQSARAGTYATTLPAGREGVINKDINGVVRWDFAPLQSLELEAGYSRQGNLYAGDTQNTNSDSYTRSKYGDETNRLYRQNYALTWNGGWDNGVTTSNWVQYEHTRNSRIPEGLAGGTEGKFNEKATQDFVDIDLDDVMLHSEVNLPIDFLVNQTLTLGTEWNQQRMKDLSSNTQALTGTNTGGAIDGVSTTDRSPYSKAEIFSLFAENNMELTDSTIVTPGLRFDHHSIVGNNWSPALNISQGLGDDFTLKMGIARAYKAPSLYQTNPNYILYSKGQGCYACAGGCYLQGNDDLKAETSINKEIGLEFKRDGWLAGVTWFRNDYRNKIEAGYVAVGQNAVGTDLYQWDNVPKAVVEGLEGSLNVPVSETVMWTNNITYMLKSENKTTGDRLSIIPEYTLNSTLSWQAREDLSMQTTFTWYGKQQPKKYNYKGQPAVGPETKEISPYSIVGLSATWDVTKNVSLTGGVDNLFDKRLWRAGNAQTTGDLAGANYIAGAGAYTYNEPGRTWYMSVNTHF
modifications: fluorescein-5-maleimide label
B6: A698C (protein, UniProt P05825 23-746, looked up, variant A698C)
Ferrienterobactin receptor: QEPTDTPVSHDDTIVVTAAEQNLQAPGVSTITADEIRKNPVARDVSKIIRTMPGVNLTGNSTSGQRGNNRQIDIRGMGPENTLILIDGKPVSSRNSVRQGWRGERDTRGDTSWVPPEMIERIEVLRGPAAARYGNGAAGGVVNIITKKGSGEWHGSWDAYFNAPEHKEEGATKRTNFSLTGPLGDEFSFRLYGNLDKTQADAWDINQGHQSARAGTYATTLPAGREGVINKDINGVVRWDFAPLQSLELEAGYSRQGNLYAGDTQNTNSDSYTRSKYGDETNRLYRQNYALTWNGGWDNGVTTSNWVQYEHTRNSRIPEGLAGGTEGKFNEKATQDFVDIDLDDVMLHSEVNLPIDFLVNQTLTLGTEWNQQRMKDLSSNTQALTGTNTGGAIDGVSTTDRSPYSKAEIFSLFAENNMELTDSTIVTPGLRFDHHSIVGNNWSPALNISQGLGDDFTLKMGIARAYKAPSLYQTNPNYILYSKGQGCYASAGGCYLQGNDDLKAETSINKEIGLEFKRDGWLAGVTWFRNDYRNKIEAGYVAVGQNAVGTDLYQWDNVPKAVVEGLEGSLNVPVSETVMWTNNITYMLKSENKTTGDRLSIIPEYTLNSTLSWQAREDLSMQTTFTWYGKQQPKKYNYKGQPAVGPETKEISPYSIVGLSATWDVTKNVSLTGGVDNLFDKRLWRAGNAQTTGDLAGCNYIAGAGAYTYNEPGRTWYMSVNTHF

How the values were obtained:
[1] = Fluorescence recovery after FeEnt quenching; format: cell-based, Escherichia coli; conditions: after FM modification
59FeEnt transport = format: cell-based, Escherichia coli; conditions: for 59FeEnt transport rate compared with wild-type FepA: before fluoresceination; for Vmax fold lower after fluoresceination: 59FeEnt uptake
Summary of the method: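 Cultures were grown in LB with antibiotics, then in iron-deficient MOPS medium to 10^9 cells/ml. Cells were assayed before and after labeling with 5 µM fluorescein-5-maleimide (pH 6.5 phosphate/NaCl buffer, 5 min, 37°C, β-mercaptoethanol stop). Uptake was measured in MOPS medium with 0.4% glucose at 37°C in 10-ml volumes. KM and Vmax came from an enzyme-kinetics equation fit per sample.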

[2] = Extent of FeEnt-induced quenching of FM fluorescence in live cells; format: cell-based, Escherichia coli; conditions: 10 nM FeEnt, 2.5 × 10^7 cells/ml, FM-labeled mutants
Summary of the method: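 Hosts were tonB+ ΔfepA or ΔtonB ΔfepA E. coli expressing plasmid-borne Cys-substituted FepA, grown in iron-deficient MOPS medium to late log. 10^10 cells were labeled with 5 µM fluorescein-5-maleimide in 50 mM Na2HPO4, 0.9% NaCl, pH 6.5, for 5 min at 37°C. Labeling was quenched with β-mercaptoethanol, and cells were resuspended in PBS with 0.4% glucose. FeEnt was added to 2.5 × 10^7 cells in 3 ml, stirred at 2°C, with emission read at 520 nm.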

[3] = 59FeEnt binding by cells expressing FepA Cys substitution mutants; set-up: species or system Escherichia coli; conditions: read-out: Binding >FM Kd, after modification with FM
Summary of the method: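 Cells were grown overnight at 37°C in LB with streptomycin (100 µg/ml) and chloramphenicol (20 µg/ml). They were subcultured 1% into iron-deficient MOPS medium and grown 5.5–6 h to 10^9 cells/ml, then labeled with 5 µM fluorescein-5-maleimide at pH 6.5 for 5 min at 37°C. Reactions were stopped with 100 mM β-mercaptoethanol. Binding ran at 0°C in 10-ml volumes, and Kd and capacity came from a bound-versus-total fit.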

Molecule | Increase of fluorescence recovery time compared with S271C-FM [1] [fold] | 59FeEnt transport rate compared with wild-type FepA (59FeEnt transport) | Quenching of FM emissions by FeEnt binding [2] | Vmax fold lower after fluoresceination (59FeEnt transport) | further results
B1 | 10 | about half that rate |  |  | 
B2 | 10 | about half that rate |  |  | 
B3 | 10 |  |  |  | 
B4 |  |  | similarly quenched | 3–10 fold | 
B5 |  |  | 30% | 3–10 fold | Kd [3]: 90 nM; Km (59FeEnt transport; read-out: Transport >FM KM, 59FeEnt, 37°C, after modification with FM): 0.057 µM
B6 |  |  | > 60% |  | 
